Results gathered from unrelated publications.
Compare with care: the assays were run in different laboratories.
Cell line: DU-145
Effect on: cell growth or viability

SMILES	test	setting	IC50 [µM]
Oc1ccc(C(c2c[nH]c3ccccc23)c2c[nH]c3ccccc23)cc1	MTT	48 h	48
COc1cc([C@@H]2C[C@@H](C)OC(=O)c3cc4ccccn4c32)cc(OC)c1OC (racemic)	resazurin	72 h	> 100
C[C@H]1[C@@H](O)O[C@@H]2O[C@@]3(C)CC[C@H]4[C@H](C)CC[C@@H]1[C@@]24OO3	CCK-8	48 h	> 50
COc1cccc2c1C(=O)c1c(O)c3c(c(O)c1C2=O)C[C@@](O)(C(=O)CO)C[C@@H]3O[C@H]1C[C@H](N)[C@H](O)[C@H](C)O1	resazurin	72 h	0.095
COc1cc(Nc2nccc(-c3cnn4nc(OC)ccc34)n2)cc(C(F)(F)F)c1	ATP luminescence	–	0.38
COC1=CC(=O)N(C(=O)[C@@H](CCC(Cl)(Cl)Cl)NC(=O)C(C)(C)C)[C@@H]1CCC(Cl)Cl	resazurin	72 h	> 35
O=C1NC(c2ccccc2)(c2ccccc2)C(=O)N1Cc1cn(-c2c3ccccc3nc3ccccc23)nn1	MTT	–	79.3
CCc1c2c(nc3ccc(OC(=O)N4CCC(N5CCCCC5)CC4)cc13)-c1cc3c(c(=O)n1C2)COC(=O)[C@]3(O)CC	SRB	72 h	9.3
Cc1ccc2[nH]cc(C(c3ccc(/C=C/C(=O)O)s3)c3c[nH]c4ccc(C)cc34)c2c1	MTT	48 h	> 100
CC(C)C(=O)Nc1ccc([N+](=O)[O-])c(C(F)(F)F)c1	CCK-8	48 h	> 50
C[C@@H]1C[C@@H](c2cccc(F)c2)c2c(cc3ccccn23)C(=O)O1 (racemic)	resazurin	72 h	> 100
Cn1cc(C(c2ccc(C(=O)O)cc2)c2cn(C)c3ccccc23)c2ccccc21	MTT	48 h	> 100
C[C@@H]1C[C@@H](c2ccc3c(c2)OCO3)c2c(cc3ccccn23)C(=O)O1 (racemic)	resazurin	72 h	35.7
COc1cccc2c1C(=O)c1c(O)c3c(c(O)c1C2=O)C[C@@](O)(C(=O)CO)C[C@@H]3O[C@H]1C[C@H](N)[C@H](O)[C@H](C)O1	WST-1	72 h	0.03
C[C@@H]1C[C@@H](c2ccc(Br)cc2)c2c(cc3ccccn23)C(=O)O1 (racemic)	resazurin	72 h	46.6
O=C(O)c1ccc(C(c2c[nH]c3ccccc23)c2c[nH]c3ccccc23)cc1	MTT	48 h	> 100
C[C@@H]1C[C@@H](c2cccc(Cl)c2)c2c(cc3ccccn23)C(=O)O1 (racemic)	resazurin	72 h	> 100
FC(F)(F)c1ccc(C(c2c[nH]c3ccccc23)c2c[nH]c3ccccc23)cc1	MTT	48 h	47
c1csc([I+]c2cccs2)c1	trypan blue	48 h	~3.5
O=c1ccn(Cc2cn(-c3c4ccccc4nc4ccccc34)nn2)c(=O)[nH]1	MTT	–	59.3
O=C(O)/C=C/c1cccc(C(c2c[nH]c3ccccc23)c2c[nH]c3ccccc23)c1	MTT	48 h	> 100
Cc1ccc(S(=O)(=O)N(C)CC(=O)N(Cc2ccc(C3CCCCC3)cc2)c2ccc(C(=O)O)c(O)c2)cc1	–	–	37.2
